Experimental data reported in ChEMBL document CHEMBL1149092, “Studies on pyrrolopyrimidines as selective inhibitors of multidrug-resistance-associated protein in multidrug resistance” (J Med Chem, 2004).

Key:
[1] = target: Multidrug resistance-associated protein 1 (Homo sapiens, UniProt P33527); test: Inhibitory activity against human transporter MRP1 (Multidrug resistance associated protein 1) expressed in COR.L23/R cell line
Summary of the method: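 Tritiated daunomycin (0.3 μCi/mL) accumulation in COR.L23/R cells (MRP-expressing human NSCLC MDR subline), seeded 48 h before the assay. Cells were washed and cell-associated radioactivity measured. 100% accumulation was set with 100 μM verapamil.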

[2] = target: ATP-dependent translocase ABCB1 (Mus musculus, UniProt P06795); test: Inhibitory activity against mouse transporter Pgp (P-glycoprotein) expressed in EMT6/AR1.0 cell line
Sequence of ATP-dependent translocase ABCB1 (P06795 whole entry): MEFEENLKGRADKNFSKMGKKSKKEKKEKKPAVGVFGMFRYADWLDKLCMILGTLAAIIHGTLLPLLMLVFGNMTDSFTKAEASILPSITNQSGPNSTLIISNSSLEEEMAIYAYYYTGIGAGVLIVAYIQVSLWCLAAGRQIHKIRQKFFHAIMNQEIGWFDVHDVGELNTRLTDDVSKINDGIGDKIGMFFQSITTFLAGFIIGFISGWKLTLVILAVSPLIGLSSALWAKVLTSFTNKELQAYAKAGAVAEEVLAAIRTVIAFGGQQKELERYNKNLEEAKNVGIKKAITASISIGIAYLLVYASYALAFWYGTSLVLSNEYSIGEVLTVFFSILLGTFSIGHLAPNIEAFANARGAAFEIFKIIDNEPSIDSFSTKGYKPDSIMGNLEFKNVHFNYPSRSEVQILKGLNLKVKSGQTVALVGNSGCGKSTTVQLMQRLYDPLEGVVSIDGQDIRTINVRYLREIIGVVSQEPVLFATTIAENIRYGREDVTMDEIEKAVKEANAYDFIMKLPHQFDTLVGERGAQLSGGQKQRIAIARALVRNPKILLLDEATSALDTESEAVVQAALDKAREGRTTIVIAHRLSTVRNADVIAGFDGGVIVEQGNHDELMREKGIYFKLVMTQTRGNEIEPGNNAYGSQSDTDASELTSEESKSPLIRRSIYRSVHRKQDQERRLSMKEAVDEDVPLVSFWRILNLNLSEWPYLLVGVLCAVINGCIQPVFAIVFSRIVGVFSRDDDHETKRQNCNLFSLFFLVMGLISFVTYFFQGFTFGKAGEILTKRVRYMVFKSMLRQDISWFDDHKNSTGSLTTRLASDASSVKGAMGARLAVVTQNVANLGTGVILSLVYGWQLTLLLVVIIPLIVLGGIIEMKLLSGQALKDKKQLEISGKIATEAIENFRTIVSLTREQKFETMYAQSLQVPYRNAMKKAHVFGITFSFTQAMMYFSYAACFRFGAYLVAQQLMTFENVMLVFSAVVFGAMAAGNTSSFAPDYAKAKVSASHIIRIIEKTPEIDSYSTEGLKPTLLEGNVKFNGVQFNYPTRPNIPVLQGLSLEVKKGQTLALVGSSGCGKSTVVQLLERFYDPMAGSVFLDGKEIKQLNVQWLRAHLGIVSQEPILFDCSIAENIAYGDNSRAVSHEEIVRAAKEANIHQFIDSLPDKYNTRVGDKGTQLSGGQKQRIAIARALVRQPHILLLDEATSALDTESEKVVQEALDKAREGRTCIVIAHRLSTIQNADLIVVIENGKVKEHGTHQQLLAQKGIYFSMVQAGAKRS
Summary of the method: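 Accumulation protocol run as for MRP1, but in the Pgp-expressing murine mammary carcinoma EMT6/AR1.0 subline. IC50 is the mean of at least three experiments.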

[3] = (§1) Area under curve when injected intravenously in BALB/C mice at a dose of 20 mg/kg; type: ADME, organism-based; design: dose 20 mg/kg, route intravenous; settings: BALB/C, mouse, in vivo, iv
Summary of the method: (§2)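 Female Balb/c mice, three to four per time point, were dosed iv, ip or po at 20–50 mg/kg. Blood was taken by cardiac puncture under anesthesia from 0.03 to 24 h. Plasma was methanol-extracted and analysed by HPLC. AUC (linear/log trapezoidal) and t1/2 were derived by noncompartmental analysis.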

[4] = (§3) Maximal plasma concentration in BALB/C mice after 20 mg/kg intravenous dose; type: ADME, organism-based; design: dose 20 mg/kg, route intravenous; settings: BALB/C, mouse, plasma; summary of the method: as §2
[5] = (§4) Half life in BALB/C mice at the dose of 20 mg/kg by i.v. administration; type: ADME, organism-based; design: dose 20 mg/kg, route intravenous; settings: mouse, in vivo, iv; summary of the method: as §2
Cytochrome P450 3A4 = Cytochrome P450 3A4 (Homo sapiens, UniProt P08684); test: Inhibitory concentration to inhibit MRP1 in CYP 3A4 assay
Sequence of Cytochrome P450 3A4 (P08684 whole entry): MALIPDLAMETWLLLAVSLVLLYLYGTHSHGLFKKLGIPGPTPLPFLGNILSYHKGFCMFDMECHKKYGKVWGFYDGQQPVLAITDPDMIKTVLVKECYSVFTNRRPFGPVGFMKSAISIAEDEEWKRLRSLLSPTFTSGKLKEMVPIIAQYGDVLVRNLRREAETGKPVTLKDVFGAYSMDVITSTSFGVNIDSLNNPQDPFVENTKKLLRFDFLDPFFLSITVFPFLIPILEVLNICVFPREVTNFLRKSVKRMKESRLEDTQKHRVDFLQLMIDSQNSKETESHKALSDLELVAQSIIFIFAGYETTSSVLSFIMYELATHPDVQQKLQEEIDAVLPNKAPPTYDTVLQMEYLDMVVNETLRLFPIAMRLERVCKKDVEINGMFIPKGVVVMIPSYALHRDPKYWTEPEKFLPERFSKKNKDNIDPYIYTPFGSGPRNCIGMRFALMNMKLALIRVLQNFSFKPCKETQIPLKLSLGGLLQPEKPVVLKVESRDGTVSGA

[6] = Area under curve when injected intraperitoneally in BALB/C mice at a dose of 20 mg/kg; type: ADME, organism-based; design: dose 20 mg/kg, route intraperitoneal; settings: mouse, in vivo, ip; summary of the method: as §2
[7] = Area under curve when injected perorally in BALB/C mice at a dose of 50 mg/kg; type: ADME, organism-based; design: dose 50 mg/kg, route oral; settings: mouse, in vivo, po; summary of the method: as §2
[8] = Maximal plasma concentration in BALB/C mice after 20 mg/kg intraperitoneal dose; type: ADME, organism-based; design: dose 20 mg/kg, route intraperitoneal; settings: mouse, ip; summary of the method: as §2
[9] = Maximal plasma concentration in BALB/C mice after 50 mg/kg oral dose; type: ADME, organism-based; design: dose 50 mg/kg, route oral; settings: mouse; summary of the method: as §2
[10] = Half life in BALB/C mice at the dose of 20 mg/kg by i.p. administration; type: ADME, organism-based; design: dose 20 mg/kg, route intraperitoneal; settings: mouse, in vivo, ip; summary of the method: as §2
[11] = Bioavailability in mouse (BALB/C) (dose 50 mg/kg p.o.); settings: in vivo, po
[12] = Bioavailability in mouse (BALB/C) (dose 20 mg/kg i.p.); settings: in vivo, ip
[13] = Half life in BALB/C mice at the dose of 50 mg/kg by p.o. administration; settings: mouse, in vivo, po
[14] = Half life in BALB/C mice at the dose of 50 mg/kg by p.o. administration; type: ADME, organism-based; design: dose 50 mg/kg, route oral; settings: mouse, in vivo, po; summary of the method: as §2
[15] = Half life in BALB/C mice at the dose of 50 mg/kg by i.p. administration; type: ADME, organism-based; design: dose 50 mg/kg, route intraperitoneal; settings: mouse, in vivo, ip; summary of the method: as §2
Mus musculus [16] = test: as §1; type: ADME, organism-based; design: dose 20 mg/kg, route intravenous; settings: in vivo, iv; summary of the method: as §2
Mus musculus [17] = test: as §3; type: ADME, organism-based; design: dose 20 mg/kg, route intravenous; settings: in vivo; summary of the method: as §2
Mus musculus [18] = test: as §4; type: ADME, organism-based; design: dose 20 mg/kg, route intravenous; settings: in vivo, iv; summary of the method: as §2

Sequence of Multidrug resistance-associated protein 1 (P33527 whole entry): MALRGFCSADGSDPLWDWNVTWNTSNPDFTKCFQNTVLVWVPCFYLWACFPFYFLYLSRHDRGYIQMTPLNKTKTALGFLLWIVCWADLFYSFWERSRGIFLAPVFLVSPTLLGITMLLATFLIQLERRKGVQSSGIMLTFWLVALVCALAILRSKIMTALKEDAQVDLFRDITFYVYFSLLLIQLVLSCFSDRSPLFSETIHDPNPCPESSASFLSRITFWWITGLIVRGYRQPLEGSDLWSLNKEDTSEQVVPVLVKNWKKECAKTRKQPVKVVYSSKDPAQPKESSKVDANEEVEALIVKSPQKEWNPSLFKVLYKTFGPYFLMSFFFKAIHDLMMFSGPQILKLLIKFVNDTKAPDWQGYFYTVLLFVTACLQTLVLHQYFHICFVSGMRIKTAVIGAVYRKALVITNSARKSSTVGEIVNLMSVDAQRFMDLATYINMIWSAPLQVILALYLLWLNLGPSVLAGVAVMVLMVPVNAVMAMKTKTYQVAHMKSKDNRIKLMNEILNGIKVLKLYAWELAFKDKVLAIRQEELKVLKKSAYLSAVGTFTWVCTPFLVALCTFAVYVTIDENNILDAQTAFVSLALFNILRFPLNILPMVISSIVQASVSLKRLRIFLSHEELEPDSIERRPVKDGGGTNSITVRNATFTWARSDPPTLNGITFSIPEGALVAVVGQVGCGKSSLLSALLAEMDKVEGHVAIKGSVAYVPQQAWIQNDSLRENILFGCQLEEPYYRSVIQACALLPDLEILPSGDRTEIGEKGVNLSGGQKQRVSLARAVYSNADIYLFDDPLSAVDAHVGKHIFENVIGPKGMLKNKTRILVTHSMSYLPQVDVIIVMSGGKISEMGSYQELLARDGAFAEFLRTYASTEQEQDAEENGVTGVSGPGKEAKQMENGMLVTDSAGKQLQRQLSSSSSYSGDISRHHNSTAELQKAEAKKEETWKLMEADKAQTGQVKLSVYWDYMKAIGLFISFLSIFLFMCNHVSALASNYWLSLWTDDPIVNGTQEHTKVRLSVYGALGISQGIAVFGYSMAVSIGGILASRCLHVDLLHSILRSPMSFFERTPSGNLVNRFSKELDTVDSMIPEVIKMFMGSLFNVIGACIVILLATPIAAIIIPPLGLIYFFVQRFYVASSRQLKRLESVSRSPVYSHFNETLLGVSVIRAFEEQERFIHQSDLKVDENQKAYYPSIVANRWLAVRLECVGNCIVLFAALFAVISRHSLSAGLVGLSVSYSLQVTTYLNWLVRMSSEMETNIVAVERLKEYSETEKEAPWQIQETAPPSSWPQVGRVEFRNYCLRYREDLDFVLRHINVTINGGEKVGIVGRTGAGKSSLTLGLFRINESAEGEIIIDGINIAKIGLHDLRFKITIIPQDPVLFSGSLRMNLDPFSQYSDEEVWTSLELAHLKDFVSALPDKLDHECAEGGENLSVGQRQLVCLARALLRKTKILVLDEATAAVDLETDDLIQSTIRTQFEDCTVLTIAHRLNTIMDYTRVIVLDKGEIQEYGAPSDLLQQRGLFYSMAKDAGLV

Row | SMILES | IC50 [1] [µM] | IC50 [2] [µM] | other results
1 | Cc1ccccc1-c1nc(N2CCN(CCc3ccc(F)c(F)c3)CC2)c2c(n1)c(C#N)c1n2CCCC1 | 0.62 | 18 | –
2 | N#Cc1c2n(c3c(N4CCN(CCc5ccccc5)CC4)nc(-c4ccccc4)nc13)CCCC2 | 0.715 | 5 | –
3 | N#Cc1c2n(c3c(SCc4ccc(Cl)cc4)ncnc13)CCCCC2 | 3.9 | – | –
4 | COc1cccc(CCN2CCN(c3ncnc4c(C#N)c5n(c34)CCCC5)CC2)c1 | 2.3 | 16.2 | –
5 | O=C(NCc1ccccn1)c1c2n(c3c(N4CCN(CCc5ccc(F)c(F)c5)CC4)ncnc13)CCCC2 | 0.061 | 3.4 | AUC [3]: 7380 ng·h/mL; Cmax [4]: 11.4 µM; half-life ([5]; BALB/C): 2.5 h; IC50 (Cytochrome P450 3A4): 30.1 µM
6 | N#Cc1c2n(c3c(N4CCN(CCc5ccc(F)c(F)c5)CC4)nc(-c4ccncc4)nc13)CCCC2 | 0.105 | 1.31 | –
7 | N#Cc1c2n(c3c(NCCN4CCc5ccccc5C4)ncnc13)CCCC2 | 6.35 | > 50 | –
8 | CCC(=O)c1c2n(c3c(N4CCN(CCc5ccccc5)CC4)ncnc13)CCCC2 | 2.8 | > 50 | –
9 | NC(=O)c1c2n(c3c(N4CCN(CCc5ccc(F)c(F)c5)CC4)ncnc13)CCCC2 | 0.138 | > 50 | AUC [6]: 13100 ng·h/mL; AUC [3]: 25000 ng·h/mL; AUC [7]: 44900 ng·h/mL; Cmax [8]: 4.43 µM; Cmax [4]: 28 µM; Cmax [9]: 8.37 µM; half-life [10]: 6.35 h; half-life [5]: 1.47 h; IC50 (Cytochrome P450 3A4): 45.8 µM; bioavailability [11]: 71.6%; bioavailability [12]: 52%; half-life [13]: 6.86 h
10 | COC(=O)c1c2n(c3c(N4CCN(CCc5ccccc5)CC4)ncnc13)CCCC2 | 0.91 | 16.5 | –
11 | CCNC(=O)c1c2n(c3c(N4CCN(CCc5ccc(F)c(F)c5)CC4)ncnc13)CCCC2 | – | 4.79 | AUC [6]: 14600 ng·h/mL; AUC [3]: 16900 ng·h/mL; AUC [7]: 21100 ng·h/mL; Cmax [8]: 7.34 µM; Cmax [4]: 18.3 µM; Cmax [9]: 5.73 µM; half-life [14]: 7.9 h; half-life [10]: 1.84 h; half-life [5]: 2.3 h; bioavailability [11]: 50%; bioavailability [12]: 85%
12 | N#Cc1c2n(c3c(N4CCN(CC(=O)c5ccccc5)CC4)ncnc13)CCCC2 | 1.85 | 23 | –
13 | O=C(c1ccccc1)c1c2n(c3c(N4CCN(CCc5ccccc5)CC4)ncnc13)CCCC2 | 1.37 | 10.7 | –
14 | N#Cc1c2n(c3c(N4CCN(S(=O)(=O)Cc5ccccc5)CC4)ncnc13)CCCC2 | 6.65 | 14 | –
15 | N#Cc1c2n(c3c(N4CCN(CCc5cccc(Cl)c5)CC4)ncnc13)CCCC2 | 0.92 | 17.9 | –
16 | CN(CCc1ccccc1)c1ncnc2c(C#N)c3n(c12)CCCC3 | 9 | 33 | –
17 | c1ccc(CCN2CCN(c3ncnc4c(-c5ncccn5)c5n(c34)CCCC5)CC2)cc1 | 0.675 | > 50 | –
18 | O=C(Nc1cccnc1)c1c2n(c3c(N4CCN(CCc5ccc(F)c(F)c5)CC4)ncnc13)CCCC2 | – | 4.95 | AUC [3]: 40600 ng·h/mL; AUC [7]: 56400 ng·h/mL; Cmax [4]: 24.5 µM; Cmax [9]: 14.3 µM; half-life [15]: 4.48 h; half-life [14]: 3.75 h; half-life [5]: 6.72 h; bioavailability [11]: 55.5%; bioavailability [12]: 45.6%

Row | SMILES | IC50 [1] [µM] | IC50 [2] [µM] | other results
19 | N#Cc1c2n(c3c(N4CCN(CCc5ccccc5)CC4)nc(I)nc13)CCCC2 | 0.887 | 13 | –
20 | COc1cccc(CNC(=O)c2c3n(c4c(N5CCN(CCc6ccc(F)c(F)c6)CC5)ncnc24)CCCC3)c1OC | 0.043 | 3.7 | AUC (Mus musculus [16]): 12000 ng·h/mL; Cmax (Mus musculus [17]): 4 µM; T1/2 (Mus musculus [18]): 0.8 h; IC50 (Cytochrome P450 3A4): 2.44 µM
21 | N#Cc1c2n(c3c(N4CCN(CCc5cccc([N+](=O)[O-])c5)CC4)ncnc13)CCCC2 | 0.41 | 9.67 | –
22 | N#Cc1c2n(c3c(N4CCN(CCc5ccc(F)c(F)c5)CC4)nc(-c4cccnc4)nc13)CCCC2 | 0.218 | – | –
23 | N#Cc1c2n(c3c(N4CCN(CCc5ccccc5)CC4)ncnc13)CCCC2 | 0.69 | 9.63 | –
24 | N#Cc1c2n(c3c(N4CCN(CCc5c[nH]c6ccccc56)CC4)ncnc13)CCCC2 | 0.6 | 5.82 | –
25 | COc1ccc(CCN2CCN(c3ncnc4c(C#N)c5n(c34)CCCC5)CC2)cc1 | > 50 | – | –
26 | N#Cc1c2n(c3c(N4CCN(CCc5ccc(Cl)cc5)CC4)ncnc13)CCCC2 | 0.399 | 9.2 | –
27 | Cc1nc(-c2c3n(c4c(N5CCN(CCc6ccccc6)CC5)ncnc24)CCCC3)sc1C | 0.533 | 6 | –
28 | N#Cc1c2n(c3c(NS(=O)(=O)Cc4ccccc4)ncnc13)CCCC2 | 20.9 | 5.4 | –
29 | N#Cc1c2n(c3c(N4CCN(CCc5ccc([N+](=O)[O-])cc5)CC4)ncnc13)CCCC2 | 0.523 | 12.9 | –
30 | N#Cc1c2n(c3c(NCCc4ccccc4)ncnc13)CCCC2 | 6.3 | 16 | –
31 | N#Cc1c2n(c3c(N4CCN(CCCc5ccccc5)CC4)ncnc13)CCCC2 | 7.35 | 13 | –
32 | N#Cc1c2n(c3c(N4CCN(CCc5ccccc5Cl)CC4)ncnc13)CCCC2 | 0.955 | 10.6 | –
33 | CC(=O)Nc1ccc(-c2nc(N3CCN(CCc4ccccc4)CC3)c3c(n2)c(C#N)c2n3CCCC2)cc1 | 0.57 | 23.7 | –
34 | N#Cc1c2n(c3c(N4CCN(CCc5ccccc5[N+](=O)[O-])CC4)ncnc13)CCCC2 | 1.41 | > 50 | –
35 | N#Cc1c2n(c3c(N4CCN(CCc5ccc(F)c(F)c5)CC4)ncnc13)CCCC2 | 0.229 | 10.5 | –
36 | Cc1nc(-c2c3n(c4c(N5CCN(CCc6ccccc6)CC5)ncnc24)CCCC3)no1 | 0.65 | 3.7 | –
